20 compounds from ChEMBL document CHEMBL1122950, “Structure-activity relationships of C-terminal tri- and tetrapeptide fragments that inhibit gastrin activity” (J Med Chem, 1985) can be followed below.

Active and inactive are the calls of the source. No cut-off for these calls is given here. Where a SMILES comes first, the peptide text is derived from it.

One test deals with T1, Gastrin/cholecystokinin type B receptor (Rattus norvegicus) (UniProt P30553).
T1 sequence (whole entry): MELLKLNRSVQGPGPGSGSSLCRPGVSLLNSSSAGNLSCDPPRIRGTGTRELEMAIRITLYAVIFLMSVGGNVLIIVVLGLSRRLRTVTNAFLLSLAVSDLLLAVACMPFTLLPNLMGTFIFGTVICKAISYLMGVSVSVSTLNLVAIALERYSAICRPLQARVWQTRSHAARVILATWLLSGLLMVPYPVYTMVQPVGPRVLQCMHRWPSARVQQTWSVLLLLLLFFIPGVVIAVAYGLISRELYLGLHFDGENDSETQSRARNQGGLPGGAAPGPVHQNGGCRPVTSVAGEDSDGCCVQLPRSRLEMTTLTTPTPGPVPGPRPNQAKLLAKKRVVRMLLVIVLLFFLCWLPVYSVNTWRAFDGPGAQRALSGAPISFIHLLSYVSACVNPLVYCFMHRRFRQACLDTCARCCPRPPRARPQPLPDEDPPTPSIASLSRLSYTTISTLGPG
The experiment in a line: Inhibition of gastrin stimulated acid secretion in in situ perfused rat stomach. Type of test: functional, tissue-based. A digest of the protocol: (§1)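 In situ perfused stomach (Ghosh and Schild method) in urethane-anesthetized rats, with urethane given ip, or im and ip for some analogues. Acid secretion was stimulated by gastrin and test peptides were given in vivo. Antagonism is expressed as ED50 in μM/kg.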
With `CC(C)CC(NC(=O)[C@H](Cc1c[nH]c2ccccc12)NC(=O)OC(C)(C)C)C(=O)N[C@@H](CC(=O)O)C(N)=O` (stereo not given in full), it took a dose of 15 µmol/kg to reach the 50% effect level (ED50).

For the compound `CC(C)C[C@H](NC(=O)[C@H](Cc1c[nH]c2ccccc12)NC(=O)OC(C)(C)C)C(=O)N[C@H](CC(=O)O)C(N)=O`, the ED50 was found to be 17 µmol/kg. The same measure, in the same setting: in the case of `CCCN(CCC)C(=O)C(CCC(=O)O)NC(=O)c1ccccc1` (stereo not given) it was 350 µmol/kg; in that of `O=C(N[C@@H](Cc1c[nH]c2ccccc12)C(=O)O)c1ccc(Cl)cc1`, 170 µmol/kg.

In the case of `CSCC[C@H](NC(=O)[C@H](Cc1c[nH]c2ccccc12)NC(=O)CNC(=O)OC(C)(C)C)C(=O)N[C@@H](CC(=O)O)C(N)=O` (HELM PEPTIDE1{[CC(C)(C)OC(=O)[*:2]].G.W.M.D.[am]}$$$$V2.0), the ED50 is 8 µmol/kg.

Compound `C[C@H](NC(=O)[C@H](Cc1c[nH]c2ccccc12)NC(=O)OC(C)(C)C)C(=O)N[C@@H](CC(=O)O)C(N)=O` (HELM PEPTIDE1{[CC(C)(C)OC(=O)[*:2]].W.A.D.[am]}$$$$V2.0) came in with an ED50 of 30 µmol/kg.

`CC(C)(C)OC(=O)N[C@@H](Cc1c[nH]c2ccccc12)C(=O)N[C@@H](Cc1ccccc1)C(=O)N[C@@H](CC(=O)O)C(N)=O` (HELM PEPTIDE1{[CC(C)(C)OC(=O)[*:2]].W.F.D.[am]}$$$$V2.0) returned an ED50 of 26.5 µmol/kg. The same measure, in the same setting: to `CC(C)(C)OC(=O)N[C@@H](Cc1c[nH]c2ccccc12)C(=O)NCC(=O)N[C@@H](CC(=O)O)C(N)=O` (HELM PEPTIDE1{[CC(C)(C)OC(=O)[*:2]].W.G.D.[am]}$$$$V2.0) belongs 60 µmol/kg; to `CC[C@H](C)[C@H](NC(=O)[C@H](Cc1c[nH]c2ccccc12)NC(=O)OC(C)(C)C)C(=O)N[C@@H](CC(=O)O)C(N)=O` (HELM PEPTIDE1{[CC(C)(C)OC(=O)[*:2]].W.I.D.[am]}$$$$V2.0), 25 µmol/kg; to `CC(C)C[C@H](NC(=O)[C@H](Cc1c[nH]c2ccccc12)NC(=O)OC(C)(C)C)C(=O)N[C@@H](C)C(N)=O` (HELM PEPTIDE1{[CC(C)(C)OC(=O)[*:2]].W.L.A.[am]}$$$$V2.0), 150 µmol/kg. The same measure, in the same setting: in the case of `CC(C)C[C@H](NC(=O)[C@H](Cc1c[nH]c2ccccc12)NC(=O)OC(C)(C)C)C(=O)N[C@@H](CC(=O)O)C(=O)N(C)C` (HELM PEPTIDE1{[CC(C)(C)OC(=O)[*:2]].W.L.D.[CN(C)[*:1]]}$$$$V2.0) it was 10 µmol/kg; in that of `CC(C)C[C@H](NC(=O)[C@H](Cc1c[nH]c2ccccc12)NC(=O)OC(C)(C)C)C(=O)N[C@@H](CC(=O)O)C(=O)O` (HELM PEPTIDE1{[CC(C)(C)OC(=O)[*:2]].W.L.D}$$$$V2.0), 27.3 µmol/kg. The same measure, in the same setting: in the case of `CC(C)C[C@H](NC(=O)[C@H](Cc1c[nH]c2ccccc12)NC(=O)OC(C)(C)C)C(=O)N[C@@H](CCC(=O)O)C(N)=O` (HELM PEPTIDE1{[CC(C)(C)OC(=O)[*:2]].W.L.E.[am]}$$$$V2.0) it was 11 µmol/kg.

As to `CC(C)C[C@H](NC(=O)[C@H](Cc1c[nH]c2ccccc12)NC(=O)OC(C)(C)C)C(=O)N[C@@H](CC(N)=O)C(=O)O` (HELM PEPTIDE1{[CC(C)(C)OC(=O)[*:2]].W.L.N}$$$$V2.0), it took a dose of 19 µmol/kg to reach the 50% effect level (ED50). Same read-out and setting: to `CSCC[C@H](NC(=O)[C@H](Cc1c[nH]c2ccccc12)NC(=O)OC(C)(C)C)C(=O)N[C@@H](CC(=O)O)C(N)=O` (HELM PEPTIDE1{[CC(C)(C)OC(=O)[*:2]].W.M.D.[am]}$$$$V2.0) belongs 14 µmol/kg. Still for that read-out and setting: in the case of `CC(C)(C)OC(=O)N[C@@H](Cc1c[nH]c2ccccc12)C(=O)N1CCC[C@H]1C(=O)N[C@@H](CC(=O)O)C(N)=O` (HELM PEPTIDE1{[CC(C)(C)OC(=O)[*:2]].W.P.D.[am]}$$$$V2.0) it was 15 µmol/kg; in that of `CCCC[C@H](NC(=O)[C@H](Cc1c[nH]c2ccccc12)NC(=O)OC(C)(C)C)C(=O)N[C@@H](CC(=O)O)C(N)=O` (HELM PEPTIDE1{[CC(C)(C)OC(=O)[*:2]].W.[Nle].D.[am]}$$$$V2.0), 14 µmol/kg; in that of `CC(C)C[C@H](NC(=O)[C@H](Cc1c[nH]c2ccccc12)NC(=O)OCc1ccccc1)C(=O)N[C@@H](CC(=O)O)C(N)=O` (HELM PEPTIDE1{[O=C(OCc1ccccc1)[*:2]].W.L.D.[am]}$$$$V2.0), 38 µmol/kg.

For a further test, the species on record is Rattus norvegicus. The experiment in a line: Inhibition of gastrin stimulated acid secretion in the in situ perfused rat stomach; Inactive. Type of test: functional, organism-based. In a few lines: as §1
With `CC(C)C[C@H](NC(=O)[C@H](Cc1c[nH]c2ccccc12)NC(=O)OC(C)(C)C)C(=O)N[C@@H](CC(=O)OCc1ccccc1)C(N)=O` (HELM PEPTIDE1{[CC(C)(C)OC(=O)[*:2]].W.L.D.[am]}|CHEM1{[c1ccc(CO[*:1])cc1]}$PEPTIDE1,CHEM1,4:R3-1:R1$$$V2.0), the ED50 result is “inactive”. Same read-out and setting: to `CSCC[C@H](NC(=O)[C@H](Cc1c[nH]c2ccccc12)NC(=O)OC(C)(C)C)C(=O)N[C@@H](CC(=O)OCc1ccccc1)C(N)=O` (HELM PEPTIDE1{[CC(C)(C)OC(=O)[*:2]].W.M.D.[am]}|CHEM1{[c1ccc(CO[*:1])cc1]}$PEPTIDE1,CHEM1,4:R3-1:R1$$$V2.0) belongs “inactive”.
